Measurements as given in ChEMBL document CHEMBL1799943, “1-(5-Carboxyindol-1-yl)propan-2-one inhibitors of human cytosolic phospholipase A2α: effect of substituents in position 3 of the indole scaffold on inhibitory potency, metabolic stability, solubility, and bioavailability” (J Med Chem, 2010).

Tests used:
[1] = Partition coefficient, log P of the compound by reverse phase HPLC analysis; type: physicochemical; conditions: octanol/water
Outline: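 log P estimated from reversed-phase HPLC retention times of each compound's ketone form.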

[2] = Metabolic stability in rat liver microsomes assessed as compound remaining after 30 mins by UV-reverse phase HPLC analysis; type: ADME, Microsome; conditions: read-out: Stability
[3] = Drug level in C57Bl6 mouse bile assessed as 3-(5-carboxypentanoyl)-1-(2-hydroxy-3-(4-octylphenoxy)propyl)-1H-indole-5-carboxylic acid at 100 mg/kg, po after 2 hrs by HPLC analysis in presence of Helix pomatia beta-glucuronidase HP2; type: ADME, organism-based; set-up: dose 100 mg/kg, route oral; conditions: in vivo
Outline: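 C57Bl6 mice (n = 3) were gavaged once with 100 mg/kg suspended in 1% aqueous methylcellulose, and bile was taken at 2 h. Bile in PBS pH 5.5 was treated with Helix pomatia β-glucuronidase HP-2 at 60 °C for 1 h to cleave glucuronides. Acetonitrile was then added, samples were left 5 min, spun 2000g for 15 min, and analysed by reversed-phase HPLC-UV. Mean ± SD.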

[4] = Drug level in C57Bl6 mouse bile assessed as 3-(5-carboxypentanoyl)-1-(2-hydroxy-3-(4-octylphenoxy)propyl)-1H-indole-5-carboxylic acid at 100 mg/kg, po after 2 hrs by HPLC analysis; type: ADME, organism-based; set-up: dose 100 mg/kg, route oral; conditions: in vivo
Intestine [5] = assay: Drug level in C57Bl6 mouse intestine assessed as 3-(5-carboxypentanoyl)-1-(2-hydroxy-3-(4-octylphenoxy)propyl)-1H-indole-5-carboxylic acid per gut at 100 mg/kg, po after 2 hrs by HPLC analysis; type: ADME, organism-based; set-up: dose 100 mg/kg, route oral; conditions: in vivo
Outline: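 Whole intestine removed 2 h after a single 100 mg/kg gavage (1% methylcellulose suspension) in C57Bl6 mice (n = 3). Tissue minced and homogenised in PBS pH 7.4 at 0 °C, then extracted with acetonitrile with repeated PBS/acetonitrile 1:1 washes, spun 2000g at 4 °C. Pooled extract made up to volume and analysed by reversed-phase HPLC-UV. Amount per gut, mean ± SD.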

[6] = Drug level in rat plasma at 100 mg/kg, po after 4 hrs by HPLC analysis; type: ADME, organism-based; set-up: dose 100 mg/kg, route oral
[7] = Drug level in C57Bl6 mouse bile at 100 mg/kg, po after 2 hrs by HPLC analysis; type: ADME, organism-based; set-up: dose 100 mg/kg, route oral; conditions: read-out: Drug uptake
Outline: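 Mice (C57Bl6, n = 3) were dosed orally by gavage at 100 mg/kg in 1% methylcellulose and killed 2 h later for bile collection. For direct measurement, bile was diluted in pH 7.4 PBS with equal acetonitrile. Alternatively, bile in pH 5.5 PBS was digested with Helix pomatia β-glucuronidase HP-2 at 60 °C for 1 h, then acetonitrile was added. Both were centrifuged at 2000g and analysed by reversed-phase HPLC-UV.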

Plasma [8] = assay: Drug level in C57Bl6 mouse plasma assessed as 3-(5-carboxypentanoyl)-1-(2-hydroxy-3-(4-octylphenoxy)propyl)-1H-indole-5-carboxylic acid at 100 mg/kg, po after 1 hr by HPLC analysis; type: ADME, organism-based; set-up: dose 100 mg/kg, route oral; conditions: in vivo
Outline: (§1)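 Male/female unspecified C57Bl6 mice (n = 3) got a single 100 mg/kg oral gavage dose as a suspension in 1% aqueous methylcellulose (8 μL/g). Blood was drawn at 1 and 2 h and centrifuged at 3000g for 20 min. Plasma was mixed with pH 7.4 PBS and acetonitrile, left 5 min at room temperature and spun at 2000g for 15 min. Supernatant went to reversed-phase C18 HPLC-UV for parent and alcohol metabolite.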

[9] = Drug level in C57Bl6 mouse intestine assessed per gut at 100 mg/kg, po after 2 hrs by HPLC analysis; type: ADME, organism-based; set-up: dose 100 mg/kg, route oral; conditions: read-out: Drug uptake
Outline: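 Whole intestines were taken from C57Bl6 mice (n = 3) 2 h after 100 mg/kg oral gavage in 1% methylcellulose. Each was minced, homogenized at 0 °C in pH 7.4 PBS and extracted with acetonitrile. Pellet washes with PBS/acetonitrile 1:1 were pooled, made up to volume, centrifuged and filtered. Parent and alcohol metabolite per whole gut were quantified by reversed-phase HPLC-UV.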

Plasma [10] = assay: Drug level in C57Bl6 mouse plasma assessed as 3-(5-carboxypentanoyl)-1-(2-hydroxy-3-(4-octylphenoxy)propyl)-1H-indole-5-carboxylic acid at 100 mg/kg, po after 2 hrs by HPLC analysis; type: ADME, organism-based; set-up: dose 100 mg/kg, route oral; conditions: in vivo; outline: as §1
[11] = Drug level in C57Bl6 mouse plasma at 100 mg/kg, po after 2 hrs by HPLC analysis; type: ADME, organism-based; set-up: dose 100 mg/kg, route oral; outline: as §1
[12] = Drug level in C57Bl6 mouse plasma at 100 mg/kg, po after 1 hr by HPLC analysis; type: ADME, organism-based; set-up: dose 100 mg/kg, route oral; outline: as §1
Intestine [13] = assay: Drug level in C57Bl6 mouse intestine assessed as 3-(5-Carboxypentanoyl)-1-[2-hydroxy-3-(4-octylphenoxy)propyl]indole-5-carboxylic acid level assessed per gut at 100 mg/kg, po after 2 hrs by HPLC analysis in presence of Helix pomatia beta-glucuronidase HP2; type: ADME, organism-based; set-up: dose 100 mg/kg, route oral; conditions: in vivo
Intestine [14] = assay: Drug level in C57Bl6 mouse intestine assessed per gut at 100 mg/kg, po after 2 hrs by HPLC analysis in presence of Helix pomatia beta-glucuronidase HP2; type: ADME, organism-based; set-up: dose 100 mg/kg, route oral; conditions: in vivo
[15] = Drug level in C57Bl6 mouse plasma at 10 mg/kg, po after 2 hrs by HPLC analysis; type: ADME, organism-based; set-up: dose 10 mg/kg, route oral
[16] = Drug level in C57Bl6 mouse plasma at 10 mg/kg, po after 1 hr by HPLC analysis; type: ADME, organism-based; set-up: dose 10 mg/kg, route oral

Compound | logP [1] | remaining at 0.5 h [2] [%] | further results
CCCCCCCCc1ccc(OCC(=O)Cn2cc(C(=O)c3ccc(C(=O)O)cc3)c3cc(C(=O)O)ccc32)cc1 | 5.6 | 87 | 
CCCCCCCCc1ccc(OCC(=O)Cn2cc(C(=O)CCCCC)c3cc(C(=O)O)ccc32)cc1 | > 7 |  | 
CCCCCCCCc1ccc(OCC(=O)Cn2cc(CCCC)c3cc(C(=O)O)ccc32)cc1 | > 7 | 82 | 
CCCCCCCCc1ccc(OCC(O)Cn2cc(C(=O)CCCCC(=O)O)c3cc(C(=O)O)ccc32)cc1 (centres undefined) |  |  | Drug uptake [3]: 33 µg/mL; Drug uptake [4]: < 1 µg/mL; Drug uptake (Intestine [5]): 14 µg/mL
CCCCCCCCc1ccc(OCC(=O)Cn2cc(-c3nc(C)no3)c3cc(C(=O)O)ccc32)cc1 | 6.3 | 81 | 
CCCCCCCCc1ccc(OCC(=O)Cn2cc(C(=O)C(C)(C)C)c3cc(C(=O)O)ccc32)cc1 | > 7 | 93 | 
CCCCCCCCc1ccc(OCC(=O)Cn2cc(CC)c3cc(C(=O)O)ccc32)cc1 | > 7 | 84 | 
CCCCCCCCCCCC(=O)c1c(C(=O)O)n(CCOc2ccc(CC(=O)O)cc2)c2ccccc12 |  |  | concentration at 4 h [6]: 100000 ng/mL
CCCCCCCCc1ccc(OCC(=O)Cn2cc(CCCCCC)c3cc(C(=O)O)ccc32)cc1 | > 7 | 94 | 
CCCCCCCCc1ccc(OCC(=O)Cn2cc(C(=O)c3cccc(C(=O)O)c3)c3cc(C(=O)O)ccc32)cc1 | 5.7 | 87 | 
O=C(O)CCCCC(=O)c1cn(CC(=O)COc2ccc(Oc3ccccc3)cc2)c2ccc(C(=O)O)cc12 | 2.1 | 24 | 
CCCCCCCCc1ccc(OCC(=O)Cn2cc(C(=O)CCCCC(=O)O)c3cc(C(=O)O)ccc32)cc1 | 5.3 |  | concentration at 2 h [7]: 6000 ng/mL; Cp (Plasma [8]): < 100 ng/mL; concentration at 2 h [9]: 870000 ng/mL; Cp (Plasma [10]): < 100 ng/mL; concentration at 2 h [11]: < 200 ng/mL; concentration at 1 h [12]: < 200 ng/mL
CCCCCCCCc1ccc(OCC(=O)Cn2cc(C(=O)CCC)c3cc(C(=O)O)ccc32)cc1 | 6.7 |  | 
CC(C)C(=O)c1cn(CC(=O)COc2ccc(Oc3ccccc3)cc2)c2ccc(C(=O)O)cc12 |  |  | Drug uptake (Intestine [13]): 875 µg; Drug uptake (Intestine [14]): 404 µg; concentration at 2 h [11]: < 1000 ng/mL; concentration at 1 h [12]: < 5000 ng/mL
CCCCCCCCc1ccc(OCC(=O)Cn2cc(C(=O)CCC(=O)O)c3cc(C(=O)O)ccc32)cc1 | 5.1 |  | 
COc1ccc2c(c1)c(CC(=O)O)c(C)n2C(=O)c1ccc(Cl)cc1 [INDOMETHACIN] |  |  | concentration at 2 h [15]: 34000 ng/mL; concentration at 1 h [16]: 42000 ng/mL
CCCCCCCCc1ccc(OCC(=O)Cn2cc(C(=O)c3ccccc3)c3cc(C(=O)O)ccc32)cc1 | 6.9 | 95 | 
CCCCCCCCc1ccc(OCC(=O)Cn2cc(C(=O)CCCC(=O)O)c3cc(C(=O)O)ccc32)cc1 | 5.2 | 95 | 
Cc1noc(-c2cn(CC(=O)COc3ccc(Oc4ccccc4)cc3)c3ccc(C(=O)O)cc23)n1 | 3.1 | 8 | 
CCCCCCCCc1ccc(OCC(=O)Cn2cc(C(=O)C(F)(F)F)c3cc(C(=O)O)ccc32)cc1 | > 7 | 87 | 
